Source: PubChem BioAssay (The Scripps Research Institute Molecular Screening Center)
In the library only some 2.2% were active in any assay of this set; here they are far more common.
NR2E3 ag-1 – activates human photoreceptor nuclear receptor NR2E3; Q9Y5X4; GST-NR2E3/biotin-RetCOR TR-FRET, 1536-well; inhibition of corepressor binding, % at 4.78 µM; 0.12% of 320,000 active; AID 2300;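 active = percent inhibition above the cutoff of mean plus 3 SD of all tested compounds, set per screening campaign, cut at about 20% in these data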;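 also: 0% = DMSO wells and 100% = biotin wells as full block of FRET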
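System: GST-tagged NR2E3 plus biotinylated RetCOR corepressor; Buffer or medium: pH 7.5 Tris-based buffer; Probe or stimulus: RetCOR corepressor, biotinylated, 7 nM; Doses: compound at 4.8 µM, single dose; Schedule: 5 h incubation at 4 °C; Technique: time-resolved FRET; Evaluation: percent inhibition of TR-FRET ratio; Replication: one well per compound, singlicate testing.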
NR2F2 inh – inhibitors of human COUP-TFII (NR2F2); P24468; HEK293T NGFI-A luciferase reporter, luminescence; inhibition, % at 8.6 µM; 0.7% of 370,000 active; AID 686940;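 active = inhibition above a per-plate cutoff, mean inhibition of test wells between control levels plus 3 SD, cut at about 38% in these data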;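 also: cells cotransfected with COUP-TFII expression vector driving the NGFI-A reporter; 0% = median of COUP-TF2 test wells and 100% = reporter-only cells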
SMARCA2 activ – SMARCA2 function activation, primary screen. MG213 cells, MMTV-luciferase reporter, dexamethasone, overnight. activation, % at 9.1 µM. 1% of 370,000 active. AID 652017; in the data active = activation above about 7.8%;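 also: 0% = vehicle wells and 100% = reference activator wells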
NR2E3 ag-2 – agonists of human NR2E3 nuclear receptor | AID 602229 | inhibition of corepressor binding, % at 3.98 µM | Q9Y5X4 | 0.35% of 360,000 active | CHO-S Gal4-NCOR/VP16-NR2E3 two-hybrid, luciferase;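 active = inhibition above the mean of all tested compounds plus 3 SD, cut at about 70% in these data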;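 also: 0% = DMSO with NR2E3 transfected cells and 100% = cells lacking NR2E3 construct; higher means lower luciferase signal from less NR2E3 corepressor binding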
GalR3 antag – human GalR3 antagonism. O60755. inhibition, % at 3 µM. 0.44% of 360,000 active. AID 651719. HEK293 GalR3-CNG cAMP membrane potential fluorescence; galR3 body fused to GalR1 C-terminus;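 active = inhibition above the screen-wide average plus 3 SD, cut at about 13% in these data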;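 also: forskolin and galanin both at EC90 stimulate the cells; cAMP rise reported by CNG channel membrane potential dye signal; 0% = forskolin plus galanin with DMSO and 100% = forskolin alone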
Target sequence (O60755 1-299 limits assumed): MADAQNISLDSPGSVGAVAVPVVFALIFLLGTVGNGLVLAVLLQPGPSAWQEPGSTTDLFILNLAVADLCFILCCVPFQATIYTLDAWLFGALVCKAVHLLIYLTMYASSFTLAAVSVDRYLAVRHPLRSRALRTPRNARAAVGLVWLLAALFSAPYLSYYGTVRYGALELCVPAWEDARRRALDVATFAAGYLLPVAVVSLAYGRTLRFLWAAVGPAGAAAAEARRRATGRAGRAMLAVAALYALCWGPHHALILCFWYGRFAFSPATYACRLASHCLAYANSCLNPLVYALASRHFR
SMARCA2 conf – SMARCA2 activation, confirmation screen. activation, % at 9.1 µM. MG213 cells, MMTV-luciferase with dexamethasone, luminescence, overnight; MG213 cells expressing E1A, Rb sequestered; DMSO wells 0%, reference activator 100%. shares compounds with SMARCA2 activ. 30% of 3,500 active;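 active = activation above its plate's cutoff, the mean activation of tested wells plus 3 SD, cut at about 7.9% in these data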
VP16 Luc act – GAL4-VP16 reporter activation counter-screen; shares compounds with SMARCA2 activ; HEK293 GAL4-VP16 pG5luc reporter, luciferase luminescence; scaled: DMSO wells 0%, SAHA wells 100%; activation, % at 9.1 µM; 41% of 3,500 active;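 active = activation above the solvent-only control well mean plus 3 SD, averaged across control plates, cut at about 5.2% in these data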
The depositor's hits bear a star; i = inactive; / = no result shown.

SMILES	NR2E3 ag-1	NR2F2 inh	SMARCA2 activ	NR2E3 ag-2	GalR3 antag	SMARCA2 conf	VP16 Luc act
CC(=O)c1cccc(N/C=C\C(=O)c2ccc(C)cc2)c1	1.2	-37.0	10.5*	-110.1	-2.0	9.6*	9.8*
O=C(C[C@H]1C[C@H](C(=O)N2CCOCC2)[C@@]2(CCC3CCCC3)c3[nH]c4ccc(Cl)cc4c3CCN2C1=O)NCCN1CCOCC1	/	-12.1	-5.8	8.5	-2.7	/	/
CC(C)(C)c1ccc(-c2nnc(SCC(=O)Nc3ccc(Oc4ccccc4)cc3)n2Cc2ccco2)cc1	/	5.8	-3.5	/	/	/	/
O=C(Nc1ccccc1)Nc1nc2ncccn2c1-c1ccc(F)cc1	/	-14.1	14.1*	/	/	3.6	4.4
CN(C)/C=N/c1ncc(C(=O)c2ccccc2)s1	3.0	-42.0	13.5*	-84.7	-5.3	8.7*	8.1*
COc1cccc(-c2cnc3c(NC=O)cc(-c4ccc(N5CCN(C)CC5)cc4)cn23)c1	/	-27.9	15.4*	-71.7	-3.5	37.2*	3.0
O=C(c1ccoc1)N1CCN(c2cc(-c3ccco3)nc3cc(-c4ccco4)nn23)CC1	/	2.5	/	/	/	/	/
COc1ccc(/C(N)=N/OC(=O)c2ccco2)cc1	-0.3	-6.4	8.6*	-124.3	-3.2	7.5	13.2*
Cc1ccc(NC(=O)Cc2cccc(OC(F)(F)F)c2)c(S(=O)(=O)N2CCOCC2)c1	/	8.4	-2.3	/	/	/	/
CCc1ccc(NS(=O)(=O)c2ccc(OC)c(C)c2)cc1	0.9	13.5	-3.5	6.6	-8.2	/	/
O=C1CCCN2N=C(SCC(=O)Nc3cccc(Cl)c3)SC2=N1	0.0	22.7	-4.1	-2.0	-10.4	/	/
O=C(OCCN1CCN(C2CN(Cc3cn(Cc4ccccc4Cl)nn3)S(=O)(=O)C2)CC1)c1cccs1 (stereo not drawn)	/	-15.4	-1.1	/	/	/	/
Cc1cc(/C=C2\SC(=O)N(C)C2=O)c(C)n1-c1ccc(S(N)(=O)=O)cc1	2.1	-13.3	4.0	-6.5	-10.3	/	/
CN(C(=O)[C@@H](C1CC1)[C@@H](O)c1ccc(Cl)cc1)c1ccccc1	/	-10.4	0.3	/	/	/	/
CN(C)CCCN1C(=O)c2cccc3c(Br)ccc(c23)C1=O	5.5	1.7	9.2*	-31.9	-3.5	34.8*	0.4
Cc1ccc2[nH]c(=O)c3cc(C(=O)N(C)Cc4ccco4)sc3c2c1	1.8	-9.7	8.4*	-37.1	/	13.4*	-1.2
Cc1sc2nc(CN3CCCCC3)nc(Nc3ccc4c(c3)OCCO4)c2c1C	2.1	1.8	9.2*	6.1	-3.2	10.6*	-1.1
O=C1Nc2ccccc2S/C1=C/c1cccs1	-5.2	-26.7	10.4*	-63.4	0.4	5.0	0.9
COc1cc2nc(=S)n3[nH]c(CCn4c(C)nc5ccccc54)nc3c2cc1OC	-6.8	14.3	2.5	-21.7	-0.1	/	/
CN(C)CCOc1nc(-c2ccccc2)nc2c1oc1ccccc12	1.3	-29.8	16.1*	-47.4	-4.9	31.2*	0.8
O=C(OCc1cn(Cc2ccc(C(F)(F)F)cc2)nn1)N1CCOCC1	/	-7.8	-3.6	/	/	/	/
COC(=O)[C@H]1C[C@@]2(n3ccc4ccccc43)c3ccccc3N[C@H]2N1	/	-6.9	-3.8	/	/	/	/
CCCNC(=O)C(=O)Nc1ccc2c(c1)N(S(=O)(=O)c1cccs1)CCC2	-3.9	0.0	3.6	-39.1	-6.5	/	/
COc1ccc2cc(C#N)c(SCC(=O)NNC(=O)Cc3ccccc3)nc2c1	0.5	-1.7	9.1*	-11.5	-2.7	0.9	1.2
Cn1cc(CNC(=O)c2cc(-c3ccccc3)nc3ccc(Br)cc23)cn1	16.3	-9.2	-2.0	-16.8	-6.7	/	/
SMILES	NR2E3 ag-1	NR2F2 inh	SMARCA2 activ	NR2E3 ag-2	GalR3 antag	SMARCA2 conf	VP16 Luc act
Oc1cccc2ccc(/C=C/c3ccccc3Cl)nc12	-3.5	-5.9	12.0*	-112.5	-6.0	-5.3	11.5*
O=C(/C=C/c1ccccc1)NC(=O)c1ccccc1O	-2.9	-22.2	9.6*	-26.5	-4.6	11.2*	6.4*
Cc1ccc(C2CCC3(CCC(=O)N3CCOC(=O)Nc3ccc(F)cc3)CC2)cc1 (stereo not drawn)	/	-1.1	-4.8	/	/	/	/
Brc1ccc(-c2cn3ccccc3n2)cc1	3.1	-55.6	14.6*	-148.0	-5.5	3.2	11.3*
Cc1cc(/C=N/NC(=O)c2ccsc2)c(C)n1-c1cnccn1	-3.7	-40.5	8.0*	-33.2	-6.4	4.4	3.5
O=C(c1ccc(Oc2ccc([N+](=O)[O-])cc2Cl)cc1)N1CCCC1	-1.7	-0.2	-0.3	0.5	-4.8	/	/
